Measured values as given in ChEMBL document CHEMBL4376838, “Discovery of Novel Celastrol Derivatives as Hsp90-Cdc37 Interaction Disruptors with Antitumor Activity” (J Med Chem, 2019).
The source made the active and inactive calls. The calls are words filed in the database; no cut-off is given here.

Experiments:
[1] = tested on: A549; assay: Induction of cell cycle arrest in human A549 cells assessed as accumulation at G2 phase at 0.2 uM incubated for 24 hrs by PI staining based flow cytometric analysis (reference value: 19.37%); type: functional
How it was run: (§1)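 A549 cells (4×10^5 per 6 cm dish) were grown 24 h, then exposed to compound (0.2, 0.4, 0.8 μM) or DMSO for 24 h. Cells fixed in 75% ethanol at −20 °C for at least 12 h, treated with RNase A at 37 °C for 30 min, then stained with PI for 15 min in the dark. Analysed by flow cytometry, mean ± SD, n = 3.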

[2] = tested on: A549; assay: Induction of apoptosis in human A549 cells assessed as viable cells at 1.2 uM incubated for 48 hrs by Annexin V-FITC and PI staining based flow cytometric analysis (reference value: 95.5%); type: functional; settings: A549, 48 h, read-out: Activity
How it was run: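 A549 cells (4×10^5 per 6 cm dish) cultured 24 h, then treated 48 h with compound or DMSO. Cells gently harvested, washed twice in cold PBS, resuspended in binding buffer with Annexin V and PI, stained 15 min at room temperature in the dark, analysed by flow cytometry. Mean ± SD, n = 3.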

[3] = tested on: A549; assay: Induction of cell cycle arrest in human A549 cells assessed as accumulation at G2 phase at 0.8 uM incubated for 24 hrs by PI staining based flow cytometric analysis (reference value: 19.37%); type: functional; how it was run: as §1
[4] = tested on: A549; assay: Induction of cell cycle arrest in human A549 cells assessed as accumulation at G1 phase at 0.4 uM incubated for 24 hrs by PI staining based flow cytometric analysis (reference value: 60.14%); type: functional; how it was run: as §1
[5] = tested on: A549; assay: Induction of apoptosis in human A549 cells assessed as late apoptotic cells at 0.6 uM incubated for 48 hrs by Annexin V-FITC and PI staining based flow cytometric analysis (reference value: 3.0%); type: functional
[6] = biological target: Heat shock protein HSP 90-alpha (Homo sapiens) (UniProt P07900); assay: Inhibition of ATP binding to human HSP90 alpha at 5 to 10 uM preincubated for 30 mins followed by gamma phosphate-linked ATP sepharose addition and measured after 30 mins by ATP-binding sepharose assay based western blot analysis
How it was run: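 Purified human Hsp90α incubated on ice 30 min with compound or DMSO in 10 mM Tris-HCl pH 7.5, 50 mM KCl, 5 mM MgCl2, 2 mM DTT, 20 mM Na2MoO4, 0.01% NP-40. γ-phosphate-linked ATP-Sepharose then added, 30 min at 37 °C with frequent mixing. Resin washed and pelleted, bound Hsp90α detected by SDS-PAGE/Western blot.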

[7] = tested on: A549; assay: Induction of cell cycle arrest in human A549 cells assessed as accumulation at G1 phase at 0.2 uM incubated for 24 hrs by PI staining based flow cytometric analysis (reference value: 60.14%); type: functional; how it was run: as §1
[8] = biological target: T1, Hsp90 co-chaperone Cdc37 (Homo sapiens) (UniProt Q16543); assay: Inhibition of Cdc37 in human A549 cells assessed as disruption of HSP90 alpha-Cdc37 interaction by measuring decrease in Cdc37 protein level at 5 uM incubated for 6 hrs by immunoprecipitation based immunoblot analysis; type: cell-based
T1 sequence (whole entry): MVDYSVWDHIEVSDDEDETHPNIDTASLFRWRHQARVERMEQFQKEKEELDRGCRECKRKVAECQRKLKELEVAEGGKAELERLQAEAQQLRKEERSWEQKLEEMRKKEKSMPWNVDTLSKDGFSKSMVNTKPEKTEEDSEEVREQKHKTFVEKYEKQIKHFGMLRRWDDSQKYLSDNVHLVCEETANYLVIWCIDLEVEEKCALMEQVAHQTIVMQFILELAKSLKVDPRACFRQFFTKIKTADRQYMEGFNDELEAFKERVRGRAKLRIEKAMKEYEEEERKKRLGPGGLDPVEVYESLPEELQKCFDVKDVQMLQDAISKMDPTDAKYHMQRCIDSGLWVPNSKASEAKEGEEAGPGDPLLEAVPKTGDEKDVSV
How it was run: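 A549 cells (5×10^5 per 6 cm dish) were grown 24 h, then treated with 5 μM compound or DMSO for 6 h. Lysates were immunoprecipitated with Hsp90α antibody, and co-precipitated Cdc37 and Hsp90 were detected by Western blot. Mean ± SD, n = 3.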

[9] = tested on: A549; assay: Induction of apoptosis in human A549 cells assessed as viable cells at 0.3 uM incubated for 48 hrs by Annexin V-FITC and PI staining based flow cytometric analysis (reference value: 95.5%); type: functional; settings: A549, 48 h, read-out: Activity
[10] = tested on: A549; assay: Antiproliferative activity against human A549 cells assessed as inhibition of cell growth incubated for 48 hrs by MTT assay; type: functional, cell-based; settings: A549, 48 h
How it was run: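 MTT read-out. Cells seeded at 5.0 × 10⁴ cells/ml and cultured 24 h, then exposed to the drug over a range of concentrations for 48 h, with matching DMSO as control. MTT (5 mg/ml) added for 4 h, supernatant removed, formazan dissolved in DMSO, OD read at 570 nm. Run in triplicate, mean ± SD (n = 3).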

[11] = tested on: A549; assay: Induction of apoptosis in human A549 cells assessed as early apoptotic cells at 0.3 uM incubated for 48 hrs by Annexin V-FITC and PI staining based flow cytometric analysis (reference value: 0.5%); type: functional
[12] = tested on: A549; assay: Induction of morphological apoptosis in human A549 cells assessed as decrease in cell density incubated for 48 hrs by Hoechst 33342 and PI staining based fluorescence microscopic method; type: functional
How it was run: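 A549 cells (4×10^5 per 6 cm dish) were grown 24 h, then exposed to compound at the indicated concentrations or DMSO for 48 h. After PBS washes, cells were stained with Hoechst 33342 (10 µg/ml) plus PI for 5 min at room temperature in the dark and imaged by fluorescence microscopy for nuclear morphology.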

[13] = tested on: A549; assay: Induction of cell cycle arrest in human A549 cells assessed as accumulation at G1 phase at 0.8 uM incubated for 24 hrs by PI staining based flow cytometric analysis (reference value: 60.14%); type: functional; how it was run: as §1
[14] = tested on: A549; assay: Induction of cell cycle arrest in human A549 cells assessed as accumulation at G2 phase at 0.4 uM incubated for 24 hrs by PI staining based flow cytometric analysis (reference value: 19.37%); type: functional; how it was run: as §1
[15] = tested on: A549; assay: Induction of apoptosis in human A549 cells assessed as early apoptotic cells at 0.6 uM incubated for 48 hrs by Annexin V-FITC and PI staining based flow cytometric analysis (reference value: 0.5%); type: functional
[16] = biological target: T1, Hsp90 co-chaperone Cdc37 (Homo sapiens); assay: Binding affinity to Cdc37 in human A549 cells assessed as inhibition of HSP90-Cdc37 interaction by measuring increase in cleaved caspase-3 protein level at 1.25 to 5 uM incubated for 12 hrs by Western blot analysis; type: cell-based
How it was run: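 A549 cells (5×10^5 per 6 cm dish) were allowed to settle 12 h, then treated with DMSO or compound at the indicated concentrations for 12 h. Lysates were adjusted to 3 mg/ml protein by BCA and resolved on 10% SDS-PAGE, then Western blotted. β-actin or Hsp90 served as the loading control. Three separate experiments, mean ± SD.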

[17] = tested on: A549; assay: Induction of mitochondrial membrane potential loss in human A549 cells assessed as cells with depolarized mitochondria by measuring increase in J-monomer green fluorescence intensity at 0.4 uM incubated for 24 hrs by JC1 staining based fluorescence microscopic method (reference value: 1.5%); type: functional

## CC1=C(O)C(=O)C=C2C1=CC=C1[C@@]2(C)CC[C@@]2(C)[C@@H]3C[C@](C)(C(=O)OCCCOC(=O)/C=C(\C#N)c4ccc(F)cc4)CC[C@]3(C)CC[C@]12C
[1]
  Activity: 16.78%
[2]
  viability at 1.2 µM: 59.2%
[3]
  Activity: 15.55%
[4]
  Activity: 67.51%
[5]
  Activity: 16.9%
[6]
  inhibition: inactive
[7]
  Activity: 64.36%
[8]
  inhibition: Active
[9]
  viability at 0.3 µM: 85.2%
[10]
  IC50: 410 nM
[11]
  Activity: 2.2%
[12]
  Activity: Dose-dependent effect
[13]
  Activity: 70.49%
[14]
  Activity: 16%
[15]
  Activity: 5.9%
[16]
  inhibition: Active
[17]
  Activity: 18.7%
